37 compounds from ChEMBL document CHEMBL2057078, “Synthesis and in vitro antiproliferative activity of new 11-aminoalkylamino-substituted 5H- and 6H-indolo[2,3-b]quinolines; structure-activity relationships of neocryptolepines and 6-methyl congeners” (Bioorg Med Chem, 2012) can be followed below.

One test deals with MV4-11. In words: Antiproliferative activity against human MV4-11 cells after 72 hrs by MTT assay. It counts as functional, cell-based. The note with it: MV4-11, 72 h. The method in brief:
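Leukemia cells cultured in RPMI 1640 at 37 °C, 5% CO2. Plated at 1 × 10⁴ cells/well 24 h ahead, then 72 h with compound at 0.001–10 µg/mL. MTT (stock 5 mg/mL) added, formazan dissolved with a DMF/SDS lysing mixture for 24 h, OD read at 570 nm. IC50 vs untreated control; triplicates, 3–5 repeats.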

Test [1] relates to A549. The experiment in a line: Antiproliferative activity against human A549 cells after 72 hrs by SRB assay. It counts as functional, cell-based. The note with it: A549, 72 h. The method in brief: (§1)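 Cells grown in RPMI 1640+OptiMEM (50:50) with 2 mM L-glutamine and 5% FBS at 37 °C, 5% CO2. Plated at 1 × 10⁴ cells/well 24 h before treatment, then exposed 72 h to 0.001–10 µg/mL compound (from 1 mg/mL stock in DMSO/medium). TCA-fixed, stained with 0.4% SRB in 1% acetic acid, dye extracted with 10 mM Tris, read at 540 nm. IC50 vs untreated control; triplicates, 3–5 experiments.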

A further test deals with HCT-116. In words: Antiproliferative activity against human HCT116 cells after 72 hrs by SRB assay. It counts as functional, cell-based. The note with it: HCT-116, 72 h. Summed up:
as §1

The subject of test [2] is BALB/3T3. The experiment in a line: Antiproliferative activity against mouse BALB/3T3 cells after 72 hrs by SRB assay. The note with it: BALB/3T3, 72 h. In kind it is cell-based. The method in brief:
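Mouse fibroblasts kept in Dulbecco's medium with 2 mM L-glutamine, 1.0 mM sodium pyruvate and 10% FBS at 37 °C, 5% CO2. Seeded at 1 × 10⁴ cells/well a day before dosing, then 72 h exposure to 0.001–10 µg/mL. SRB staining after TCA fixation, Tris extraction, OD 540 nm. IC50 relative to untreated cells; triplicate wells, 3–5 independent runs.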

Test [3] concerns BALB/3T3. The experiment in a line: Selectivity ratio of IC50 for mouse BALB/3T3 cells to IC50 for human HCT116 cells.
The test system of test [4] is A549. The experiment in a line: Selectivity ratio of IC50 for human A549 cells to IC50 for human HCT116 cells. It counts as functional.
Test [5] deals with BALB/3T3. The experiment in a line: Selectivity ratio of IC50 for mouse BALB/3T3 cells to IC50 for human A549 cells.
The test system of the next test is Nucleic Acid. In words: Binding affinity to salmon fish sperm DNA assessed as hypochromic effect by UV-Vis absorption spectroscopic analysis at pH 7. It counts as nucleic-acid assay. Particulars: Salmonidae. Summed up:
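UV–vis absorption titration in pH 7.0 phosphate buffer with 2.5% DMSO at 20 °C, 1 cm quartz cuvette. Compound held at 50 µmol/L with DNA added from 0 to 1.0 µmol/L. Binding assessed from absorbance change using a 1/ΔA versus 1/[DNA] plot.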

Counter-ions that a name gives are not always drawn.

In the case of `Cn1c2nc3ccccc3c-2c(NCCCN)c2cc(Cl)ccc21`, the IC50 with MV4-11 was determined as 68 nM; in the test on A549 [1], 761 nM; in the test with HCT-116, 195 nM; in the test with BALB/3T3 [2], 401 nM. Moreover, the “Ratio IC50” value with BALB/3T3 [3] and in the test with A549 [4] was 4 throughout.
As to `COc1ccc2c(c1)c(Cl)c1c3ccccc3nc-1n2C`, the IC50 in the test on MV4-11 was 1210 nM. In other words, the single-digit micromolar range.
On to `Cn1c2nc3ccccc3c-2c(Cl)c2cc(Br)ccc21`, for which the IC50 in the test on MV4-11 came to 810 nM.
Regarding `CCN(CC)CCCC(C)Nc1c2c3ccccc3nc-2n(C)c2ccc(Br)cc12` (configuration not stated), in the test on MV4-11, the IC50 turned out to be 578 nM.
On to `Cn1c2nc3ccccc3c-2c(Cl)c2ccccc21` [11-CHLORONEOCRYPTOLEPINE], for which inhibition in the test on MV4-11 was half-maximal at 1310 nM (IC50).
`CCN(CC)CCCC(C)Nc1c2cc(Cl)ccc2nc2c1c1ccccc1n2C` (configuration not stated): the IC50 with MV4-11 is 5250 nM.
`Cn1c2nc3ccccc3c-2c(NCCCO)c2cc(Cl)ccc21` returned an IC50 with MV4-11 of 530 nM.
With `CN1CCCN(c2c3c4ccccc4nc-3n(C)c3ccc(Cl)cc23)CC1`, the IC50 in the test with MV4-11 was 106 nM; in the test on A549 [1] it was 7390 nM; with HCT-116 it was 1750 nM; in the test with BALB/3T3 [2] it was 6410 nM. The “Ratio IC50” value in the test on BALB/3T3 [3] and in the test on A549 [4] was 4 in each case.
With `Cn1c2nc3ccccc3c-2c(NCCc2c[nH]c3ccccc23)c2ccccc21`, the IC50 in the test on MV4-11 amounted to 871 nM.
For `Cn1c2nc3ccccc3c-2c(NCCCO)c2ccccc21`, the IC50 with MV4-11 is 170 nM; with A549 [1], 973 nM; with HCT-116 it was 714 nM; in the test with BALB/3T3 [2] it was 635 nM.
Regarding `CN1CCCN(c2c3c4ccccc4nc-3n(C)c3ccc(Br)cc23)CC1`, the IC50 was 737 nM in the test with MV4-11, 4540 nM in the test on A549 [1], 1160 nM in the test with HCT-116 and 7600 nM with BALB/3T3 [2].
The compound `CN(C)CCCNCc1c2c3ccccc3nc-2n(C)c2ccc(Cl)cc12` registered an IC50 in the test with MV4-11 of 3460 nM.
On to `Cn1c2nc3ccccc3c-2c(NCCCCN)c2cc(F)ccc21`, for which the IC50 came out at 95 nM with MV4-11, 785 nM with A549 [1], 178 nM in the test on HCT-116 and 853 nM in the test with BALB/3T3 [2]. Moreover, the “Ratio IC50” value in the test with BALB/3T3 [3] and in the test on A549 [4] was 4 each time.
Take `Cn1c2nc3ccccc3c-2c(N2CCOCC2)c2ccccc21`: the IC50 in the test on MV4-11 was 164 nM; in the test on A549 [1], 1510 nM; in the test with HCT-116 it was 1800 nM; in the test on BALB/3T3 [2], 1610 nM.
Regarding `CN1CCCN(c2c3cc(Cl)ccc3nc3c2c2ccccc2n3C)CC1`, the IC50 was 773 nM with MV4-11, 11200 nM with A549 [1], 8000 nM in the test with HCT-116 and greater than 25000 nM in the test on BALB/3T3 [2].
For the compound `COc1ccc2c(c1)c(NCCCN)c1c3ccccc3nc-1n2C`, the IC50 is 102 nM in the test on MV4-11, 407 nM with A549 [1], 155 nM with HCT-116 and 978 nM in the test on BALB/3T3 [2]. Further, the “Ratio IC50” value in the test with BALB/3T3 [5] and in the test on BALB/3T3 [3] was 3 in each case.
Turning to `Cn1c2nc3ccccc3c-2c(NCCCN)c2cc(Br)ccc21`, the IC50 with MV4-11 came out at 12 nM; in the test on A549 [1], 543 nM; with HCT-116 it was 274 nM; with BALB/3T3 [2], 869 nM. The “Ratio IC50” value in the test on BALB/3T3 [5] and with BALB/3T3 [3] was 3 in each case. Further, the K with Nucleic Acid was 2.93 ×10⁵ L/mol.
Take `COc1ccc2c(c1)c(NCCCO)c1c3ccccc3nc-1n2C`: the IC50 in the test on MV4-11 amounted to 135 nM; in the test on A549 [1], 1010 nM; with HCT-116, 278 nM; with BALB/3T3 [2], 807 nM. In addition, the “Ratio IC50” value with BALB/3T3 [3] and in the test on A549 [4] was 4 throughout.
Regarding `COc1cccc2c1C(=O)c1c(O)c3c(c(O)c1C2=O)C[C@@](O)(C(=O)CO)C[C@@H]3O[C@H]1C[C@H](N)[C@H](O)[C@H](C)O1` [DOXORUBICIN HYDROCHLORIDE], the IC50 in the test with MV4-11 is 6 nM; with A549 [1], 329 nM; with HCT-116, 390 nM; in the test with BALB/3T3 [2] it was 1080 nM.
As for `Cn1c2nc3ccccc3c-2c(NCCCCN)c2ccccc21`, the IC50 with MV4-11 came to 100 nM; with A549 [1] it was 911 nM; in the test with HCT-116, 669 nM; in the test on BALB/3T3 [2], 936 nM.
As for `Cn1c2nc3ccccc3c-2c(NCCCCN)c2cc(Br)ccc21`, the IC50 in the test with MV4-11 came out at 91 nM; in the test on A549 [1], 579 nM; with HCT-116, 209 nM; in the test on BALB/3T3 [2] it was 742 nM. In addition, the “Ratio IC50” value with BALB/3T3 [5] and in the test with BALB/3T3 [3] was 3 throughout.
In the case of `COc1ccc2c(c1)c(NCCCCN)c1c3ccccc3nc-1n2C`, the IC50 is 132 nM with MV4-11, 674 nM with A549 [1], 657 nM with HCT-116 and 1620 nM in the test with BALB/3T3 [2].
On to `Cn1c2nc3ccccc3c-2c(NCCCN)c2ccccc21`, for which the IC50 in the test on MV4-11 was determined as 66 nM; with A549 [1], 205 nM; in the test on HCT-116 it was 302 nM; with BALB/3T3 [2], 884 nM. For the same compound, the “Ratio IC50” value in the test on BALB/3T3 [5] and in the test with BALB/3T3 [3] was 3 throughout.
In the test on MV4-11, `CN(C)CCNc1c2cc(Cl)ccc2nc2c1c1ccccc1n2C` had an IC50 of 2830 nM.
In the case of `CCN(CC)CCCC(C)Nc1c2c3ccccc3nc-2n(C)c2ccc(Cl)cc12` (configuration not stated), the IC50 with MV4-11 worked out at 780 nM. Compared with the last compound, the IC50 is about 3.6-fold lower.
Turning to `Cn1c2nc3ccccc3c-2c(NCCCCN)c2cc(Cl)ccc21`, in the test with MV4-11, half-maximal inhibition (IC50) required 680 nM. This IC50 and that of the compound before are within 1.5-fold of each other.
As for `Cn1c2nc3ccccc3c-2c(NCCc2c[nH]c3ccccc23)c2cc(Cl)ccc21`, 447 nM corresponded to half-maximal inhibition in the test on MV4-11 (IC50).
With `Cn1c2nc3ccccc3c-2c(NCCCO)c2cc(Br)ccc21`, the IC50 with MV4-11 amounted to 703 nM; in the test on A549 [1], 1590 nM; with HCT-116, 989 nM; with BALB/3T3 [2], 1200 nM.
On the same counts, the results for `Cn1c2ccccc2c2c(NCCCCN)c3cc(Cl)ccc3nc21` are 669 nM, 6090 nM, 5500 nM and 9010 nM.
Regarding `CCN(CC)CCCC(C)Nc1c2c3ccccc3nc-2n(C)c2ccccc12` (configuration not stated), the IC50 in the test with MV4-11 came to 721 nM. This lies in the sub-micromolar range.
For `Cn1c2ccccc2c2c(NCCCO)c3cc(Cl)ccc3nc21`, in the test with MV4-11, inhibition was half-maximal at 6210 nM (IC50).
Regarding `CN1CCCN(c2c3c4ccccc4nc-3n(C)c3ccccc23)CC1`, 7170 nM corresponded to half-maximal inhibition in the test with MV4-11 (IC50).
Take `Cn1c2ccccc2c2c(NCCCN)c3cc(Cl)ccc3nc21`: the IC50 is 800 nM in the test with MV4-11, 7380 nM with A549 [1], 4490 nM in the test on HCT-116 and 9800 nM in the test on BALB/3T3 [2]. Moreover, the K with Nucleic Acid is 3.28 ×10⁵ L/mol.
Take `Cn1c2ccccc2c2c(NCCc3c[nH]c4ccccc34)c3cc(Cl)ccc3nc21`: the IC50 with MV4-11 came to 18800 nM. That is a double-digit micromolar value.
On the same count and under the same terms, then `CN1CCCN(Cc2c3c4ccccc4nc-3n(C)c3ccc(Cl)cc23)CC1`, with 3440 nM.
`Cn1c2ccccc2c2c(NCCN)c3cc(Cl)ccc3nc21`: the IC50 in the test on MV4-11 is 456 nM; with A549 [1], 8280 nM; in the test with HCT-116, 6990 nM; with BALB/3T3 [2], 10400 nM.
In the case of `Cn1c2ccccc2c2c(N3CCOCC3)c3cc(Cl)ccc3nc21`, the IC50 in the test on MV4-11 was greater than 25000 nM.
